ChEMBL document CHEMBL3414486, “Synthesis of heterocycle-modified betulinic acid derivatives as antitumor agents” (Eur J Med Chem, 2015)
The source made the active and inactive calls. The rule behind the calls is not given here.

Columns and labels:
DU-145 [1] = test: Cytotoxicity against human DU145 cells assessed as growth inhibition after 96 hrs by SRB assay; type: functional, cell-based; conditions: DU-145, 96 h
In short: (§1)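 SRB viability assay. Cells are seeded for 24 h, then exposed for 96 h to a concentration series from 20 mM DMSO stocks, with a DMSO control. Cells are fixed in 50% TCA (2 h, 4 °C), stained with 0.4% SRB for 10 min and washed with 1% acetic acid. Bound dye is dissolved in 10 mM Tris base and read at 515 nm. IC50 is averaged from at least 3 independent experiments. SI is IC50 in HAF divided by IC50 in the cancer line.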

NCI/ADR-RES [2] = test: Selectivity index, ratio of IC50 for HAF to IC50 for human MCF7/ADR cells; in short: as §1
PC-3 = test: Selectivity index, ratio of IC50 for HAF to IC50 for human PC3 cells; in short: as §1
[3] = Cytotoxicity against human PC3 cells assessed as growth inhibition after 96 hrs by SRB assay; type: functional, cell-based; conditions: PC-3, 96 h; in short: as §1
[4] = Cytotoxicity against human MCF7/ADR cells assessed as growth inhibition after 96 hrs by SRB assay; type: functional, cell-based; conditions: NCI/ADR-RES; in short: as §1
NCI/ADR-RES [5] = test: Induction of apoptosis in human MCF7/ADR cells assessed as late apoptotic cells at 80 uM after 24 hrs by annexin V-FITC/propidium iodide staining-based flow cytometric analysis (reference value: 1.48%); type: functional
MDA-MB-231 [6] = test: Cytotoxicity against human MDA-MB-231 cells assessed as growth inhibition after 96 hrs by SRB assay; type: functional, cell-based; conditions: MDA-MB-231, 96 h; in short: as §1
[7] = Selectivity index, ratio of IC50 for HAF to IC50 for human MDA-MB-231 cells; in short: as §1
MDA-MB-231 [8] = test: Antimetastatic activity against human MDA-MB-231 cells at 10 to 50 uM after 12 hrs by transwell assay relative to control; type: functional, cell-based
In short: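 Transwell migration: 8 × 10^4 MDA-MB-231 cells in serum-free medium in the upper chamber, with 10% FBS medium below. Compound added to both chambers, then 12 h migration. Non-migrated cells swabbed off. Migrated cells fixed in 4% paraformaldehyde for 30 min, stained with 0.1% crystal violet for 5 min, and counted in 5 random fields. Inhibition normalized to untreated control migration.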

MCF7 [9] = test: Induction of apoptosis in human MCF7 cells assessed as early apoptotic cells at 80 uM after 24 hrs by annexin V-FITC/propidium iodide staining-based flow cytometric analysis (reference value: 0.74%); type: functional
T47D [10] = test: Cytotoxicity against human T47D cells assessed as growth inhibition after 96 hrs by SRB assay; type: functional, cell-based; in short: as §1
MCF7 [11] = test: Selectivity index, ratio of IC50 for HAF to IC50 for human MCF7 cells; in short: as §1
4T1 [12] = test: Selectivity index, ratio of IC50 for HAF to IC50 for mouse 4T1 cells; in short: as §1
MCF7 [13] = test: Induction of apoptosis in human MCF7 cells assessed as late apoptotic cells at 80 uM after 24 hrs by annexin V-FITC/propidium iodide staining-based flow cytometric analysis (reference value: 0.84%); type: functional
NCI/ADR-RES [14] = test: Induction of apoptosis in human MCF7/ADR cells assessed as early apoptotic cells at 80 uM after 24 hrs by annexin V-FITC/propidium iodide staining-based flow cytometric analysis (reference value: 0.67%); type: functional
[15] = Cytotoxicity against HAF assessed as growth inhibition after 96 hrs by SRB assay; conditions: Homo sapiens; in short: as §1
4T1 [16] = test: Cytotoxicity against mouse 4T1 cells assessed as growth inhibition after 96 hrs by SRB assay; type: functional, cell-based; conditions: 4T1, 96 h; in short: as §1
MCF7 [17] = test: Cytotoxicity against human MCF7 cells assessed as growth inhibition after 96 hrs by SRB assay; type: functional, cell-based; conditions: MCF7, 96 h; in short: as §1
MDA-MB-231 [18] = test: Induction of apoptosis in human MDA-MB-231 cells assessed as late apoptotic cells at 80 uM after 24 hrs by annexin V-FITC/propidium iodide staining-based flow cytometric analysis (reference value: 2.4%)
HT-29 [19] = test: Cytotoxicity against human HT-29 cells assessed as growth inhibition after 96 hrs by SRB assay; type: functional, cell-based; conditions: HT-29, 96 h; in short: as §1
T47D [20] = test: Selectivity index, ratio of IC50 for HAF to IC50 for human T47D cells; in short: as §1
MDA-MB-231 [21] = test: Induction of apoptosis in human MDA-MB-231 cells assessed as early apoptotic cells at 80 uM after 24 hrs by annexin V-FITC/propidium iodide staining-based flow cytometric analysis (reference value: 0.59%)
HCT-116 = test: Selectivity index, ratio of IC50 for HAF to IC50 for human HCT116 cells; in short: as §1
DU-145 [22] = test: Selectivity index, ratio of IC50 for HAF to IC50 for human DU145 cells; in short: as §1
[23] = Cytotoxicity against human HCT116 cells assessed as growth inhibition after 96 hrs by SRB assay; type: functional, cell-based; conditions: HCT-116, 96 h; in short: as §1
HT-29 [24] = test: Selectivity index, ratio of IC50 for HAF to IC50 for human HT-29 cells; in short: as §1
MDA-MB-231 [25] = test: Antimetastatic activity against human MDA-MB-231 cells at 2.5 to 10 uM after 12 hrs by transwell assay; type: functional, cell-based
MCF7 [26] = test: Induction of apoptosis in human MCF7 cells assessed as early apoptotic cells at 20 uM after 24 hrs by annexin V-FITC/propidium iodide staining-based flow cytometric analysis (reference value: 0.74%); type: functional
NCI/ADR-RES [27] = test: Induction of apoptosis in human MCF7/ADR cells assessed as late apoptotic cells at 20 uM after 24 hrs by annexin V-FITC/propidium iodide staining-based flow cytometric analysis (reference value: 1.48%); type: functional
NCI/ADR-RES [28] = test: Induction of apoptosis in human MCF7/ADR cells assessed as early apoptotic cells at 20 uM after 24 hrs by annexin V-FITC/propidium iodide staining-based flow cytometric analysis (reference value: 0.67%); type: functional
MDA-MB-231 [29] = test: Induction of apoptosis in human MDA-MB-231 cells assessed as late apoptotic cells at 5 uM after 24 hrs by annexin V-FITC/propidium iodide staining-based flow cytometric analysis (reference value: 2.4%); type: functional
MCF7 [30] = test: Induction of apoptosis in human MCF7 cells assessed as late apoptotic cells at 20 uM after 24 hrs by annexin V-FITC/propidium iodide staining-based flow cytometric analysis (reference value: 0.84%); type: functional
MDA-MB-231 [31] = test: Induction of apoptosis in human MDA-MB-231 cells assessed as early apoptotic cells at 5 uM after 24 hrs by annexin V-FITC/propidium iodide staining-based flow cytometric analysis (reference value: 0.59%); type: functional
MCF7 [32] = test: Induction of apoptosis in human MCF7 cells assessed as early apoptotic cells at 1 uM after 24 hrs by annexin V-FITC/propidium iodide staining-based flow cytometric analysis (reference value: 0.74%); type: functional
NCI/ADR-RES [33] = test: Induction of apoptosis in human MCF7/ADR cells assessed as early apoptotic cells at 1 uM after 24 hrs by annexin V-FITC/propidium iodide staining-based flow cytometric analysis (reference value: 0.67%); type: functional
NCI/ADR-RES [34] = test: Induction of apoptosis in human MCF7/ADR cells assessed as late apoptotic cells at 1 uM after 24 hrs by annexin V-FITC/propidium iodide staining-based flow cytometric analysis (reference value: 1.48%); type: functional
MCF7 [35] = test: Induction of apoptosis in human MCF7 cells assessed as late apoptotic cells at 1 uM after 24 hrs by annexin V-FITC/propidium iodide staining-based flow cytometric analysis (reference value: 0.84%); type: functional

Row | Compound | IC50 (DU-145 [1]) | Ratio IC50 (NCI/ADR-RES [2]) | Ratio IC50 (PC-3) | IC50 [3] | IC50 [4] | IC50 (MDA-MB-231 [6]) | Ratio IC50 [7] | IC50 (T47D [10]) | Ratio IC50 (MCF7 [11]) | Ratio IC50 (4T1 [12]) | IC50 [15] | IC50 (4T1 [16]) | IC50 (MCF7 [17]) | IC50 (HT-29 [19]) | Ratio IC50 (T47D [20]) | Ratio IC50 (HCT-116) | Ratio IC50 (DU-145 [22]) | IC50 [23] | Ratio IC50 (HT-29 [24]) | other results
1 | C=C(C)[C@@H]1CC[C@]2(C(=O)O)CC[C@]3(C)[C@H](CC[C@@H]4[C@@]5(C)CC[C@H](O)C(C)(C)[C@@H]5CC[C@]43C)[C@@H]12 [BETULINIC ACID] | 36.2 µM | 0.9 | 1.3 | 27.5 µM | 38.5 µM | 34.6 µM | 1 | 15.6 µM | 1.5 | 2.5 | 34.5 µM | 14 µM | 22600 nM | 17.3 µM | 2.2 | 1.6 | 0.9 | 22.1 µM | 2 | Activity (NCI/ADR-RES [5]): 2.64%; Activity (MDA-MB-231 [8]): Active; Activity (MCF7 [9]): 16.58%; Activity (MCF7 [13]): 1.3%; Activity (NCI/ADR-RES [14]): 4.6%; Activity (MDA-MB-231 [18]): 27.58%; Activity (MDA-MB-231 [21]): 1.94%
2 | C=C(C)[C@@H]1CC[C@]2(C(=O)O)CC[C@]3(C)[C@H](CC[C@@H]4[C@@]5(C)CC[C@H](NC(=O)C6CCNCC6)C(C)(C)[C@@H]5CC[C@]43C)[C@@H]12 | 2.45 µM | 13.5 | 4 | 1.11 µM | 0.33 µM | 1.01 µM | 4.4 | 1.4 µM | 8.2 | 2.5 | 4.45 µM | 1.77 µM | 540 nM | 0.97 µM | 3.2 | 4 | 1.8 | 1.11 µM | 4.6 | Activity (MDA-MB-231 [25]): Active; Activity (MCF7 [26]): 16.17%; Activity (NCI/ADR-RES [27]): 6.35%; Activity (NCI/ADR-RES [28]): 12.81%; Activity (MDA-MB-231 [29]): 25.87%; Activity (MCF7 [30]): 4.15%; Activity (MDA-MB-231 [31]): 5.56%
3 | CC(=O)O[C@@]12CO[C@@H]1C[C@H](O)[C@@]1(C)C(=O)[C@H](O)C3=C(C)[C@@H](OC(=O)[C@H](O)[C@@H](NC(=O)OC(C)(C)C)c4ccccc4)C[C@@](O)([C@@H](OC(=O)c4ccccc4)[C@H]21)C3(C)C.O.O.O [DOCETAXEL] |  |  |  |  | 5.18 µM |  |  |  |  |  |  |  | 5 nM |  |  |  |  |  |  | Activity (MCF7 [32]): 5.61%; Activity (NCI/ADR-RES [33]): 1.38%; Activity (NCI/ADR-RES [34]): 1.58%; Activity (MCF7 [35]): 10.63%
4 | C=C(C)[C@@H]1CC[C@]2(C(=O)O)CC[C@]3(C)[C@H](CC[C@@H]4[C@@]5(C)CC[C@H](OC(=O)C6CCCNC6)C(C)(C)[C@@H]5CC[C@]43C)[C@@H]12 (some centres not stated) | 11.3 µM | 3.4 | 0.7 | 8.09 µM | 1.6 µM | 4.97 µM | 1.1 | 9.73 µM | 1.2 | 0.7 | 5.42 µM | 7.65 µM | 4420 nM | 4.89 µM | 0.6 | 1.2 | 0.5 | 4.6 µM | 1.1 | 
